From ChEMBL document CHEMBL4138245, “Design and synthesis of novel quinacrine-[1,3]-thiazinan-4-one hybrids for their anti-breast cancer activity” (Eur J Med Chem, 2018)
Calls of active or inactive are those of the source. The rule behind the calls is not given here.

Assays:
PC-3 = assay: Antiproliferative activity against human PC3 cells assessed as compound concentration required to show complete inhibition of cell viability up to 96 hrs by SRB assay; format: functional
NCI-H1975 = assay: Antiproliferative activity against human NCI-H1975 cells assessed as compound concentration required to show complete inhibition of cell viability up to 96 hrs by SRB assay; format: functional
MCF7 [1] = assay: Cell cycle arrest in human MCF7 cells assessed as DNA content at 2 uM after 12 hrs by BrdU incorporation assay (reference value: 20.7%); format: functional
[2] = Selectivity index, ratio of compound concentration for cell killing activity in human 184B5 cells to compound concentration for cell killing activity in human MDA-MB-231 cells; format: toxicity, cell-based; conditions: 184B5 cells versus MDA-MB-231 cells, read-out: Selectivity Index
[3] = target: RAC-alpha serine/threonine-protein kinase (Homo sapiens) (UniProt P31749); assay: Upregulation of AKT phosphorylation at Thr308 residue in human MCF7 cells at 2 uM after 24 to 48 hrs by Western blot method; format: cell-based
Procedure, shortened: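 MCF7 cells were treated with the compound, collected and PBS-washed, then lysed on ice (Triton X-100/Tris pH 7.4 buffer with PMSF and protease inhibitors). Lysates were BCA-quantified, and 30–40 µg protein was resolved on 8% or 10% SDS-PAGE. Proteins were semi-dry transferred to PVDF, milk-blocked and probed with primary antibody overnight at 4 °C, then detected by ECL. Blots are representative of three independent experiments.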

[4] = Selectivity index, ratio of compound concentration for cell killing activity in human 184B5 cells to compound concentration for cell killing activity in human CAMA1 cells; format: toxicity, cell-based; conditions: 184B5 cells versus CAMA1 cells, read-out: Selectivity Index
A549 = assay: Antiproliferative activity against human A549 cells assessed as compound concentration required to show complete inhibition of cell viability up to 96 hrs by SRB assay; format: functional
[5] = Selectivity index, ratio of compound concentration for cell killing activity in human MCF10A cells to compound concentration for cell killing activity in human A549 cells; format: toxicity, cell-based; conditions: MCF10A cells versus A549 cells, read-out: Selectivity Index
MCF7 [6] = assay: Antiproliferative activity against human MCF7 cells assessed as compound concentration required to show complete inhibition of cell viability up to 96 hrs by SRB assay; format: functional
MCF7 [7] = assay: Effect on Cyclin-D protein expression in human MCF7 cells at 2 uM after 24 to 72 hrs by Western blot method; format: functional, cell-based
CAMA-1 = assay: Antiproliferative activity against human CAMA1 cells assessed as compound concentration required to show complete inhibition of cell viability up to 96 hrs by SRB assay; format: functional
[8] = Selectivity index, ratio of compound concentration for cell killing activity in human MCF10A cells to compound concentration for cell killing activity in human MDA-MB-453 cells; format: toxicity, cell-based; conditions: MCF10A cells versus MDA-MB-453 cells, read-out: Selectivity Index
MCF7 [9] = assay: Cell cycle arrest in human MCF7 cells assessed as accumulation at S phase at 2 uM after 48 hrs by propidium iodide staining based flow cytometry; format: functional
Procedure, shortened: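 MCF7, MDA-MB231 and non-cancer 184B5 breast cells exposed to 2 μM for 48 h, then cell-cycle analysis by flow cytometry; duplicates, repeated three times.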

[10] = target: T1, Serine/threonine-protein kinase Chk1 (Homo sapiens) (UniProt O14757); assay: Induction of CHK1 phosphorylation at S298 residue in human MCF7 cells at 2 uM after 12 to 48 hrs by Western blot method; format: cell-based
T1 sequence (whole entry): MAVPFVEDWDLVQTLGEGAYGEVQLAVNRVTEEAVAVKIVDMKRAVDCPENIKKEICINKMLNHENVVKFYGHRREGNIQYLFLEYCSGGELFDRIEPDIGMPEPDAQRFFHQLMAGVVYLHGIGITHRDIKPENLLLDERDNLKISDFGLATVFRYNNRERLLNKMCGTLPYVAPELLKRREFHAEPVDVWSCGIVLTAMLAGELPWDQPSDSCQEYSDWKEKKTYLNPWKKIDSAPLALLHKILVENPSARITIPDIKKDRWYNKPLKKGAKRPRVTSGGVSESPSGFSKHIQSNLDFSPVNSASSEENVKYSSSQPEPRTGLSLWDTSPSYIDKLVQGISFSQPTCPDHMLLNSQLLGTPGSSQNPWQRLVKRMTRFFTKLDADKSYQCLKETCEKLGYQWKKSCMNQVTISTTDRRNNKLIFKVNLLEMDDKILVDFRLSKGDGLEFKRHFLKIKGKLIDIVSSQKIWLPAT

184B5 [11] = assay: Inhibition of DNA replication in human 184B5 cells assessed as EdU incorporation at 2 uM pretreated for 48 hrs followed by EdU addition at final 45 mins of 48 hrs incubation time (reference value: 55%); format: cell-based; design: scale not given: the % may be the effect or the level left; conditions: 184b5, 48 h
184B5 [12] = assay: Antiproliferative activity against human 184B5 cells assessed as compound concentration required to show complete inhibition of cell viability up to 96 hrs by SRB assay; format: cell-based; conditions: 184b5, 96 h
SK-BR-3 = assay: Antiproliferative activity against human SK-BR-3 cells assessed as compound concentration required to show complete inhibition of cell viability up to 96 hrs by SRB assay; format: functional
[13] = Selectivity index, ratio of compound concentration for cell killing activity in human 184B5 cells to compound concentration for cell killing activity in human LNCAP cells; format: toxicity, cell-based; conditions: 184B5 cells versus LNCAP cells, read-out: Selectivity Index
MCF7 [14] = assay: Induction of DNA damage in human MCF7 cells assessed as increase in gammaH2Ax level at 2 uM after 24 to 48 hrs by Western blot method; format: functional, cell-based
[15] = Selectivity index, ratio of compound concentration for cell killing activity in human MCF10A cells to compound concentration for cell killing activity in human BT20 cells; format: toxicity, cell-based; conditions: MCF10A cells versus BT20 cells, read-out: Selectivity Index
MCF-10A = assay: Antiproliferative activity against human MCF10A cells at 1 to 2 uM up to 96 hrs by SRB assay; format: cell-based
MDA-MB-231 [16] = assay: Antiproliferative activity against human MDA-MB-231 cells after 48 hrs by SRB assay; format: functional, cell-based; conditions: MDA-MB-231, 48 h
Procedure, shortened: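 SRB assay: 5,000-10,000 cells/well plated, 24 h at 37 °C/5% CO2 before drug; seven concentrations from 100 μM down (two- to ten-fold serial dilutions, DMSO ≤0.1% final) for 48 h; TCA fixation (10% final, 60 min, 4 °C), 0.4% SRB in 1% acetic acid, solubilized in 10 mM Tris base, absorbance 515-564 nm; growth = (Ti−Tz)/(C−Tz)×100; IC50 from sigmoidal variable-slope fit; triplicates, ≥2 independent experiments.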

MDA-MB-231 [17] = assay: Inhibition of DNA replication in human MDA-MB-231 cells assessed as EdU incorporation at 2 uM pretreated for 48 hrs followed by EdU addition at final 45 mins of 48 hrs incubation time (reference value: 45 to 63%); format: functional; design: scale not given: the % may be the effect or the level left
MCF7 [18] = assay: Potency index, ratio of cisplatin IC50 to compound IC50 for antiproliferative activity against human MCF7 cells; format: functional
[19] = Selectivity index, ratio of compound concentration for cell killing activity in human 184B5 cells to compound concentration for cell killing activity in human A549 cells; format: toxicity, cell-based; conditions: 184B5 cells versus A549 cells, read-out: Selectivity Index

RAC-alpha serine/threonine-protein kinase (Homo sapiens), sequence (P31749 whole entry): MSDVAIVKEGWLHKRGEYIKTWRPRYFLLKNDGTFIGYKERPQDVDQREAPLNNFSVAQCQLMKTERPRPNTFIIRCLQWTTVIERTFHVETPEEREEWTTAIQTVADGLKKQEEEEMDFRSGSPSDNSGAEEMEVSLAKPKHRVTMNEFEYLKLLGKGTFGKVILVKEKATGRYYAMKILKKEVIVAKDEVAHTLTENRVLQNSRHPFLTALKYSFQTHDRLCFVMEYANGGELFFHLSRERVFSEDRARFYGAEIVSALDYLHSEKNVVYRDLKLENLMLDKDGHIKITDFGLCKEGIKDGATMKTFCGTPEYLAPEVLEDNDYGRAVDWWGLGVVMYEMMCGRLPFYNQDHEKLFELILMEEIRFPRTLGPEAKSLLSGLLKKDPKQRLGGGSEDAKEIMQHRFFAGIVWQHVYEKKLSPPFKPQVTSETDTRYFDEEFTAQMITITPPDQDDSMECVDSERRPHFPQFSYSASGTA

Activity [3]: Active | Activity [10]: inactive | Activity (184B5 [11]): 52% | IC50 (MDA-MB-231 [16]): 2.8 µM
SMILES: COc1ccc2nc3cc(Cl)ccc3c(NCCCN3C(=O)CCSC3c3cccs3)c2c1 (stereo not given)
Activity (PC-3): 2 µM | Activity (NCI-H1975): 2 µM | Activity (MCF7 [1]): 8.7% | selectivity ratio [2]: 3 to 6 | selectivity ratio [4]: 3 to 6 | Activity (A549): 2 µM | selectivity ratio [5]: 3 to 6 | Activity (MCF7 [6]): 1 µM | Activity (MCF7 [7]): inactive | Activity (CAMA-1): 2 µM | selectivity ratio [8]: 3 to 6 | Activity (MCF7 [9]): Active | Activity (184B5 [12]): 6 µM | Activity (SK-BR-3): 2 µM | selectivity ratio [13]: 3 to 6 | Activity (MCF7 [14]): inactive | selectivity ratio [15]: 3 to 6 | Activity (MCF-10A): Non-Toxic | Activity (MDA-MB-231 [17]): 10% | Ratio IC50 (MCF7 [18]): 37.3 | selectivity ratio [19]: 3 to 6
